# Source: article PMC5299035 (Drug development research, 2016)
# How the values were obtained:
# Format in all cases: cell-based
# FPR3 = target: T1, FPR3 (Homo sapiens, UniProt P25089); assay: Ca2+ mobilization assay in FPR3-HL60 cells; details: for Emax: read-out: Ca2+ flux FPR3-HL60 efficacy
# T1 sequence (P25089 1-353): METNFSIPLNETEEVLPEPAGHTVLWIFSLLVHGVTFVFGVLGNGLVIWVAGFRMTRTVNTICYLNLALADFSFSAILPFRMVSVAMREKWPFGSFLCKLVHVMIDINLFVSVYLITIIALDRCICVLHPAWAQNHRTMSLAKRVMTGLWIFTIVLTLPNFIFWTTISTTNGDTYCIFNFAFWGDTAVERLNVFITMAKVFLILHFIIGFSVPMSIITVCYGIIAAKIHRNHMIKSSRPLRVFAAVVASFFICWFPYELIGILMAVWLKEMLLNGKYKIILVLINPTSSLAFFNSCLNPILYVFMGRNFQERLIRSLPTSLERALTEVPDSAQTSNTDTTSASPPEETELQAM
# Method in brief: (§1)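 FPR2- or FPR3-transfected HL60 cells were grown in RPMI 1640 with 10% heat-inactivated FCS and G418 1 mg/mL. Cells were loaded with Fluo-4 AM (1.25 μg/mL final) for 30 min at 37 °C in the dark, washed, and seeded at 2 × 10^5 cells/well in HBSS+. Fluorescence (ex 485/em 538 nm) was read every 5 s for 240 s at room temperature. Peak rise over baseline was normalised to the reference agonist. EC50 came from 5-6-point nonlinear regression over three independent experiments.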
# FPR1 = target: T2, FPR1 (Homo sapiens, UniProt P21462); assay: Ca2+ mobilization assay in FPR1-HL60 cells; details: for Emax: read-out: Ca2+ flux FPR1-HL60 efficacy
# T2 sequence (P21462 1-350): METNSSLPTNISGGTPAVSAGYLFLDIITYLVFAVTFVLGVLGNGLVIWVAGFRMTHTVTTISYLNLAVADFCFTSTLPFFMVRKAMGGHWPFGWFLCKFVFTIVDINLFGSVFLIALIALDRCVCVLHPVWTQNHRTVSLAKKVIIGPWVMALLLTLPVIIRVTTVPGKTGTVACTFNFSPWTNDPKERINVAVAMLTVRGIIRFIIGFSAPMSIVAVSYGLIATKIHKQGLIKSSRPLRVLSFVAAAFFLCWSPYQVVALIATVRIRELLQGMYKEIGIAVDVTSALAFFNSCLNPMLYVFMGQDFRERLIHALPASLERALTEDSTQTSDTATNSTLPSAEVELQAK
# Method in brief: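 FPR1-transfected HL60 cells were grown in RPMI 1640 with 10% heat-inactivated FCS, 10 mM HEPES and G418 (1 mg/mL). Cells were loaded with Fluo-4 AM (1.25 μg/mL final) for 30 min at 37 °C in the dark, then washed and seeded in HBSS+ at 2 × 10^5 cells/well. Fluorescence (485/538 nm) was read every 5 s for 240 s at room temperature after compound addition. Peak rise over baseline was set against 5 nM fMLF (100%). EC50 came from nonlinear regression of 5-6-point curves, mean of three independent experiments. No activity meant no response within 2 min (limits: efficacy >20%, EC50 <50 μM).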
# human neutrophils = assay: Ca2+ mobilization assay in human neutrophils; details: Homo sapiens, Neutrophil, read-out: Ca2+ flux human neutrophils EC50
# Method in brief: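 Neutrophils from healthy donors were purified by dextran sedimentation, Histopaque 1077 gradient and hypotonic red-cell lysis (>95% pure, >98% viable). After Fluo-4 AM loading (1.25 μg/mL final, 30 min, 37 °C, dark), cells were seeded at 2 × 10^5/well in HBSS with Ca2+/Mg2+. Fluorescence (485/538 nm) was tracked every 5 s for 240 s at room temperature. Maximum change over baseline was normalised, and EC50 came from a 5-6-point nonlinear fit.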
# FPR2 = target: T3, FPR2 (Homo sapiens, UniProt P25090); assay: Ca2+ mobilization assay in FPR2-HL60 cells; details: for Emax: read-out: Ca2+ flux FPR2-HL60 efficacy
# T3 sequence (P25090 1-351): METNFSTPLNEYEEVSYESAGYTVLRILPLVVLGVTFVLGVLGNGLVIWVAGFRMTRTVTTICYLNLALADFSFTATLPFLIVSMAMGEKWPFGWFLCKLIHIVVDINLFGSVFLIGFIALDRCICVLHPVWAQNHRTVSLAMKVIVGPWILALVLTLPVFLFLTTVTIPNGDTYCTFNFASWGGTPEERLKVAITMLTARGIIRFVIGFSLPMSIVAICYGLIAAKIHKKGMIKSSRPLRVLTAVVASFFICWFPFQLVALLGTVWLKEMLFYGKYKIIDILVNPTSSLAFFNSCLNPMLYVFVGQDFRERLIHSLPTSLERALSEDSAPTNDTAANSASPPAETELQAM
# Method in brief: as §1
Compound,EC50 (FPR3),Emax (FPR3),Emax (FPR1),EC50 (human neutrophils),Emax (FPR2),EC50 (FPR1),EC50 (FPR2)
"CCc1c(C)nn(CC(=O)Nc2ccc(Br)cc2)c(=O)c1Cc1cccc(OC)c1 [4c, N-(4-Bromophenyl)-2-[4-ethyl-5-(3-methoxybenzyl)-3-methyl-6-oxopyridazin-1(6H)-yl]acetamide]",4.1 ± 1.7 µM,100%,120%,1.2 ± 0.3 µM,100%,–,–
"CCCc1c(C)nn(CC(=O)Nc2ccc(Br)cc2)c(=O)c1Cc1cccc(OC)c1 [4d, N-(4-Bromophenyl)-2-[5-(3-methoxybenzyl)-3-methyl-6-oxo-4-propylpyridazin-1(6H)-yl]acetamide]",3.4 ± 0.76 µM,65%,115%,3.2 ± 1.2 µM,90%,–,–
"CCCCc1c(C)nn(CC(=O)Nc2ccc(Br)cc2)c(=O)c1Cc1cccc(OC)c1 [4e, N-(4-Bromophenyl)-2-[4-butyl-5-(3-methoxybenzyl)-3-methyl-6-oxopyridazin-1(6H)-yl]acetamide]",–,–,–,2.7 ± 0.7 µM,90%,–,–
"CC(=O)c1sc(=O)n(CC(=O)Nc2ccc(Br)cc2)c1C [9a, 2-(5-Acetyl-4-methyl-2-oxo-thiazol-3-yl)-N-(4-bromophenyl)acetamide]",–,–,75%,12.2 ± 2.5 µM,60%,8.9 ± 1.9 µM,5.8 ± 1.4 µM
"Cc1csc(=O)n1CC(=O)Nc1ccc(Br)cc1 [9b, N-(4-Bromophenyl)-2-(4-methyl-2-oxo-thiazol-3-yl)acetamide]",27.8 ± 3.2 µM,85%,70%,10.7 ± 2.3 µM,80%,12.4 ± 2.6 µM,4.1 ± 1.1 µM
"O=C(Cn1c(-c2ccccc2)csc1=O)Nc1ccc(Br)cc1 [9c, N-(4-Bromophenyl)-2-(2-oxo-4-phenyl-thiazol-3-yl)acetamide]",19.7 ± 2.4 µM,135%,100%,6 ± 1.5 µM,95%,1.8 ± 0.6 µM,2.1 ± 0.6 µM
"COc1cccc(-c2csc(=O)n2CC(=O)Nc2ccc(Br)cc2)c1 [9d, N-(4-Bromophenyl)-2-[4-(3-methoxyphenyl)-2-oxothiazol-3-yl]-acetamide]",5.1 ± 1.7 µM,100%,90%,1.3 ± 0.3 µM,120%,–,–
"COc1ccc(-c2csc(=O)n2CC(=O)Nc2ccc(Br)cc2)cc1 [9e, N-(4-Bromophenyl)-2-[4-(4-methoxyphenyl)-2-oxothiazol-3-yl]acetamide]",36.1 ± 3.3 µM,85%,110%,7.4 ± 2.3 µM,100%,2.6 ± 0.6 µM,1.8 ± 0.16 µM
"O=C(Cn1c(-c2cccc(Cl)c2)csc1=O)Nc1ccc(Br)cc1 [9f, N-(4-Bromophenyl)-2-[4-(3-chlorophenyl)-2-oxothiazol-3-yl]acetamide]",32.2 ± 3.6 µM,75%,75%,11.1 ± 2.8 µM,110%,6 ± 1.7 µM,3 ± 0.7 µM
"O=C(Cn1c(-c2ccc(Cl)cc2)csc1=O)Nc1ccc(Br)cc1 [9g, N-(4-Bromophenyl)-2-[4-(4-chlorophenyl)-2-oxothiazol-3-yl]acetamide]",–,–,75%,12.2 ± 3.1 µM,75%,–,–
"O=C(Cn1c(-c2ccc([N+](=O)[O-])cc2)csc1=O)Nc1ccc(Br)cc1 [9h, N-(4-Bromophenyl)-2-[4-(4-nitrophenyl)-2-oxothiazol-3-yl]acetamide]",–,–,60%,1.5 ± 0.4 µM,–,–,–
"Nc1ccc(-c2csc(=O)n2CC(=O)Nc2ccc(Br)cc2)cc1 [compound 10, 2-[4-(4-Aminophenyl)-2-oxothiazol-3-yl]-N-(4-bromophenyl)acetamide]",–,–,80%,36.1 ± 3.9 µM,65%,34.9 ± 4.2 µM,14.7 ± 3.7 µM
